Variants at the floor of the assay were thinned out.
B1: tRNA (parent)
chain: GUUCCGUUGGCGUAAUGGUAACGCGUCUCCCUCCUAAGGAGAAGACUGCGGGUUCGAGUCCCGUACGGAACG

Variants of: B1
Assay: yeast fitness relative to wild type (ratio to wild type); higher = fitter; tRNA-Arg(CCU), competitive growth, 37 C, YPD
Procedure, shortened: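 Genotype frequency changes were the basis for Darwinian fitness relative to wild type. The frequencies came from 100-nucleotide paired-end sequencing of gene amplicons from the start population and each end population of pooled yeast strains with tRNA-Arg(CCU) gene variants at the native locus. Competition ran in YPD at 37°C for 24 hours in six replicates, genotypes needed ≥ 100 starting reads, and estimates < 0.5 were set to 0.5.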

Variant	yeast fitness
U8A C11A G56C	≤ 0.5
U7G C27G A40U C49G	≤ 0.5
U7G U19A C22G C24G A40G C55G G68C	≤ 0.5
U8C C29G C30U C46U G48A	≤ 0.5
U8G A69U	0.575
U8C C27A U47A G56C A69C	≤ 0.5
U8C A15U G25A C34G G58C	≤ 0.5
U7G U13A	0.898
U8A C30G G56C A57G G68A A69C	≤ 0.5
G9A A14C U35C	≤ 0.5
U7G C30U G38A G50A	0.589
G9A A14U A21U A69C	0.755
U8A G12A A14C C60U G67C	≤ 0.5
U8A U19C G48C U59A C61U C66U	≤ 0.5
U8G C30U C31G C66G	≤ 0.5
U8A U13A A20C A21U A42U	≤ 0.5
U8G G41A C60G	≤ 0.5
U8G A14G G18A U47A	≤ 0.5
U7G C31U C33G A42U	0.563
U8A G18A C30A U32A U35G C66U A69U	≤ 0.5
U8G U16C A21U C22A U28G	≤ 0.5
U8A C11G C34G C60G A65U	≤ 0.5
U8C U26A C27A	≤ 0.5
U7G C27G G39C U47C C49G A57G	≤ 0.5

Variant	yeast fitness
U8A G10C C29A A40U C55G	0.533
U8A C27A G68C	≤ 0.5
U8A C30U G63A	≤ 0.5
U8C G9A G12A C60U	≤ 0.5
U8C G68A	0.741
U8C G12A G48C	0.675
U8G C49G U53C C60A A69U	≤ 0.5
U8A G18A G25A C33U G51A G56A	0.614
U8A G18A U32A G58A	≤ 0.5
U8C C11U G18A A20U C22G C31G	≤ 0.5
U8A G9C G38A A40C U59C	0.638
U8C G10A G67C	0.592
U8C G50C	0.663
U8C G9A A42G G58U	≤ 0.5
U8A U54A C55U G68A A69U	0.507
U8G U47A	0.602
U8C U32C	0.81
G9A A14G C60U C62U	≤ 0.5
U8C U16A U19A C22U U28C	≤ 0.5
U8C C27A G52A C62G A69G	≤ 0.5
U8A C49G A57C	≤ 0.5
U8C C24U A65C	0.59
U8G G56A	0.568
U8A G12A C62U	≤ 0.5

Variant	yeast fitness
U8C G9C A21C C24G G38A	0.74
U8A G12A C33U A65U	0.562
U8G U26A C66U G67C	0.847
U8C C11U C22G C55G G63C	≤ 0.5
U8A C31G	0.679
U8C A21U U32A C55G	0.517
U8C C24A U35G G52A U64A	≤ 0.5
U8A A20U A70C	0.56
U8A C11U	0.633
U8G A14G G25A A36G A42U G68C	≤ 0.5
U8C A15G U16A C46U U54C	0.601
U8G C30A G50C C62U G67U	≤ 0.5
U8C G10A G51A G58A	≤ 0.5
U8A U16A C29G A40G A42G C46G A65U	≤ 0.5
U8C C31G G51A G68C	≤ 0.5
U8A A40G C61G	≤ 0.5
U8C G12C A70C	0.686
U8A G12A A21G	≤ 0.5
U8A G10U C22U A37G	0.511
U8C U13G C22U C49U A65U	≤ 0.5
U8C U26A A43U A70U	0.675
U7G C30U A36G C55G	≤ 0.5
U8G A14U G50A A57U A70G	≤ 0.5
U8A C34U C55G	≤ 0.5

Variant	yeast fitness
U8A A14G C46U G50C C55U A57U C62G A70U	≤ 0.5
U8G A20G	0.544
U7G C22G G50A	0.514
U8C A37G	0.657
U8C C22U U32C C46G U53G G68C	≤ 0.5
U8A C61A	0.753
U8C G9A G12A	0.529
U8G C49U C55U	0.549
U8C C61A	0.763
U8C C61U	0.942
U8C C31U C46A C49A	≤ 0.5
U8A U19A G50C	≤ 0.5
U8C A70G	0.971
U8A C11U G25A C33A A40U	≤ 0.5
U8A G9A A36C C61G G67C	0.797
U8G A57C	≤ 0.5
U8C C27G A42G C60U U64A C66A G68A A69G	0.543
U8G U13A C30U G39C	≤ 0.5
U8A A40U A70C	0.547
U8C U28G A40U	0.588
U8C A21G U28C	0.637
G9A A14U C29G C34A G63A	≤ 0.5
U8C U16C A20C C24G C55A	0.729
U8G C27A	0.564

Variant	yeast fitness
U7G U28C	0.808
G9A A14U C46G C55U A69C	≤ 0.5
U8C C22U G23C C33G C49U	≤ 0.5
G9A A14G C29G	≤ 0.5
U8C G18C	0.684
U8A G39C A57G A65G	≤ 0.5
U8C A36G G39C C49U U54G	≤ 0.5
U8C G18A G23C C31G G38C G41A	0.635
U8C A42C	0.857
U8A G18C G48C A65G	≤ 0.5
U8G G25A A70C	0.544
U8C A14C C55U C61G C62G	≤ 0.5
U8A G10A A69U	0.542
U8C C55U G58A	≤ 0.5
U7G G25C G56A	0.697
U8A G44A G67C	≤ 0.5
U8A C24G A40G C49U G56C	≤ 0.5
U8G C29G A40U C61U A69C	0.648
U7G G25C	0.958
U8A A20C U35A G38C	≤ 0.5
U8C G41A A65G	0.63
U8C A15G	0.969
U8A C29A	≤ 0.5
U8A A14C C31A G41C C49A	0.562

Variant	yeast fitness
U8A C31G C34U C55U G58A C61U	≤ 0.5
U8A A14G C31U G58A C61G C66U	≤ 0.5
U8C G9A C22G U32G C49G C55G	≤ 0.5
U8C C29A C34G A36G A40C U47A U64C	≤ 0.5
U8C U32G G50A A69U	0.557
U7G C24U C33U	0.568
U7G U59G	0.705
U8G G18A G50C A65U	0.513
U8A C24A A70U	≤ 0.5
U8C U19C C55G A70C	≤ 0.5
U8A C55U G68A	0.578
U8A U19C C31A U35G A43G U47C G52C G67A	0.575
U8A C49U A69U	0.537
U7G U19C	0.767
U8C G25C C31U A69C	≤ 0.5
U8C C22G C30G	≤ 0.5
U8C A40G A43C	0.732
U8G C49G U53C C60A	≤ 0.5
U8A A14G	0.632
U8A A14C	0.692
U8A C31U A69C	0.557
U8C C29A U54A	≤ 0.5
U8C U19C	0.978
U7G C22G U28A C31G C55A G68C	≤ 0.5

Variant	yeast fitness
U7G C30U U47A	≤ 0.5
U8C A21U C30G G58C	≤ 0.5
U8A A36U C55G G58A U59C A69C	≤ 0.5
U8G C34U A40G C46A	≤ 0.5
U8G C34G C55G C62A G68A	≤ 0.5
U8G G10C A20G G58A	≤ 0.5
U8G G51A A65U	≤ 0.5
U7G U8C A70U	0.588
U8G U54G G56C	≤ 0.5
U7G C29G C46U G50U	≤ 0.5
U8C C24G G38C U53G	0.635
U8G A37U G63C	≤ 0.5
U8C U19C G23C U53C	≤ 0.5
U8A G10A G39A	0.626
U8G G67U	0.583
G9A A14G A20C A42C	≤ 0.5
U8A U26C G38A	≤ 0.5
U8C U35C	0.899
U7G U32A U35C C61G	≤ 0.5
U8G U13G G23C A40C G63A	≤ 0.5
U7G G38A A40G C66A	≤ 0.5
U8A U13A G48C	0.516
U8G G17A A20C C22G C29G C34G A70G	≤ 0.5
